From article PMC12783166 (Clinical Pharmacokinetics, 2025)
Values joined by “and” are separate entries in the source; they are usually repeats but may differ in a detail not shown here. Equal values may be shown once. “Also recorded” adds a separate entry of the source.

Columns and labels:
P-gp = details: cited from earlier work
OATP1B1 = details: cited from earlier work
[1] = Phase 1 population PK model; type: in vivo, human; details: Phase 1 Model
[2] = Phase 3 population PK model; type: in vivo, human
Method in brief: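 Nonlinear mixed-effects model fitted by FOCE with interaction to pooled plasma and dried-blood-spot LC-MS/MS concentrations from 12 phase 1, 1 phase 2b/3 and 1 phase 3 study (healthy participants and migraine patients, single/multiple oral doses). Plasma LLOQ 0.1 or 1.0 ng/mL, DBS 2.5 ng/mL. Below-LLOQ samples and |CWRES| > 6 excluded. Log-normal IIV. Covariates added stepwise (ΔOFV 6.63, P < 0.01).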

[3] = Phase 2 population PK model; type: in vivo, human; details: Phase 2 Model
[4] = system: calcitonin gene-related peptide receptor; details: plasma concentration threshold; cited from earlier work
[5] = Covariate evaluation of model-predicted 60 mg steady-state exposures; type: in vivo, human
Method in brief: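 Final population model predicted steady-state AUC24 and Cmax for 60 mg once daily in EM phase 2b/3, EM phase 3 and CM phase 3 patients. Covariates included renal function, age, sex, weight, race and comedication with BCRP inhibitors, BCRP substrates or statins. Each subgroup is given as a geometric mean ratio with 95% CI against its reference group.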

[6] = Phase 3 Model, fractional covariate effect
[7] = Phase 3 Model, multiple rifampin doses and a single atogepant dose
[8] = Phase 3 Model, proportional residual error
[9] = Phase 3 Model, single-dose atogepant and single-dose rifampin
[10] = model-predicted steady state, 60 mg daily

- Famotidine pre-treatment on Frel ([1]; fractional covariate effect): −0.15
- Famotidine pre-treatment on ka ([1]; fractional covariate effect): −0.51
- Formulation 2 tablet effect on ka ([1]; fractional covariate effect): −0.44
- Formulation 2 tablet on Frel ([1]; fractional covariate effect): −0.17
- Formulation 4 tablet effect on ka ([1]; fractional covariate effect): −0.42
- Oral solution on Frel ([1]; fractional covariate effect): −0.67
- Absorption rate constant [ka (/h)] ([1]; healthy participants): 2.44 h⁻¹
- Apparent clearance healthy participants [CL/F (L/h)] ([1]; healthy participants): 19.82 L/h
- Lag time [ALAG (h)] ([1]; healthy participants): 0.30 h
- Exponential dose effect on ka ([1]; power exponent): −0.41
- σprop ([1]; proportional residual error): 0.12
- ω^2CL/F ([1]; variance of IIV): 0.151
- ω^2Q/F ([1]; variance of IIV): 0.197
- ω^2V1/F ([1]; variance of IIV): 0.136
- ω^2V2/F ([1]; variance of IIV): 0.422
- ω^2ka ([1]; variance of IIV): 0.537
- Blood concentrations as percentage of those in plasma ([2]; Phase 3 Model): 57.3%
- Blood-plasma ratio ([2]; Phase 3 Model): 0.573
- Effect of concomitant statins on CL/F and Frel ([2]; Phase 3 Model): not found to have a significant effect
- Fraction zero-order absorption (Fk0) ([2]; Phase 3 Model): 0.693
- Frel at the 60-mg dose compared with the 10-mg dose ([2]; Phase 3 Model): approximately 1.24 fold
- Higher Frel with coadministration of itraconazole ([2]; Phase 3 Model): 1.95 fold
- IIV on CL/F ([2]; Phase 3 Model): 15.6 % CV
- IIV on Frel ([2]; Phase 3 Model): 48.4 % CV
- IIV on Q/F ([2]; Phase 3 Model): 68.6 % CV
- IIV on Tk0 ([2]; Phase 3 Model): 40.4 % CV
- IIV on V2/F ([2]; Phase 3 Model): 77.5 % CV
- IOV on Frel ([2]; Phase 3 Model): 19.3 % CV
- Duration zero-order absorption [Tk0 (h)] ([2]; Phase 3 Model, 60 mg reference dose): 0.908 h
- Residual variability error term ([2]; Phase 3 Model, CGP-PK-02): 22.8 % CV
- Residual variability error term ([2]; Phase 3 Model, EM phase 2b/3 study): 58.5 % CV
- Lower CL/F with coadministration of quinidine ([2]; Phase 3 Model, P-gp inhibitor): 28.5%
- Residual variability error term ([2]; Phase 3 Model, all phase 1 studies except CGP-PK-02): 30.7 % CV
- CovQ/F,V2/F ([2]; Phase 3 Model, covariance of IIV): 0.422
- Food effect on ALAG [2, 6]: 0.672
- Itraconazole effect on Frel [2, 6]: 0.949
- Rifampin effect on Frel after first dose [2, 6]: 1.42
- Rifampin effect on Frel following multiple doses [2, 6]: −0.248
- Apparent clearance healthy participants [CL/F (L/h)] ([2]; Phase 3 Model, healthy participants): 22.9 L/h
- Absorption lag time following a high-fat meal ([2]; Phase 3 Model, high-fat meal): 0.46 h
- Decrease of Frel with multiple rifampin doses [2, 7]: 24.8%
- Increase of CL/F with multiple rifampin doses [2, 7]: 1.82 fold
- Apparent clearance patients [CL/F (L/h)] ([2]; Phase 3 Model, patients with EM): 17.4 L/h
- CL/F lower in patients than in healthy participants ([2]; Phase 3 Model, patients with EM vs healthy participants): 23.7%
- Residual variability error term ([2]; Phase 3 Model, phase 3 studies): 49.1 % CV
- Exponential dose effect on Frel ([2]; Phase 3 Model, power exponent, dose/60 mg): 0.119
- σprop [2, 8]: 0.307
- σprop (ADVANCE and PROGRESS studies) [2, 8]: 0.491
- σprop (study CGP-MD-01) [2, 8]: 0.585
- σprop (study CGP-PK-02) [2, 8]: 0.228
- Lower CL/F with severe hepatic impairment ([2]; Phase 3 Model, relative to normal liver function or mild or moderate hepatic impairment): 36.6%
- Higher Frel with single-dose rifampin [2, 9]: 2.4 fold
- Lower CL/F with single-dose rifampin [2, 9]: ~ 13% and 12.8%
- Lower CL/F with coadministration of itraconazole ([2]; Phase 3 Model, strong CYP3A4 inhibitor): 66.2%
- ω^2CL/F ([2]; Phase 3 Model, variance of IIV): 0.0243
- ω^2Frel ([2]; Phase 3 Model, variance of IIV): 0.234
- ω^2Q/F ([2]; Phase 3 Model, variance of IIV): 0.471
- ω^2V2/F ([2]; Phase 3 Model, variance of IIV): 0.601
- ω^2tk0 ([2]; Phase 3 Model, variance of IIV): 0.163
- ω^2IOVFrel ([2]; Phase 3 Model, variance of IOV): 0.0373
- Lag time [ALAG (h)] ([2]; Phase 3 Model, without food): 0.276 h
- Vd/F ([2]; human, plasma, oral): 86.1 L
- Blood-plasma ratio [3]: 0.567
- Lag time [ALAG (h)] [3]: 0.298 h
- Effect of solution on ALAG ([3]; fractional covariate effect): −0.191
- Effect of solution on Frel ([3]; fractional covariate effect): −0.547
- Apparent clearance healthy participants [CL/F (L/h)] ([3]; healthy participants): 18.2 L/h
- Absorption rate constant [ka (/h)] ([3]; healthy participants and EM patients): 1.31 h⁻¹
- Apparent clearance patients [CL/F (L/h)] ([3]; patients): 18.2 L/h
- Exponential effect of dose on Frel ([3]; power exponent): 0.163
- Exponential effect of dose on ka ([3]; power exponent): −0.252
- σprop ([3]; proportional residual error): 0.339
- σprop (study CGP-MD-01) ([3]; proportional residual error): 0.572
- σprop (study CGP-PK-02) ([3]; proportional residual error): 0.252
- ω^2CL/F ([3]; variance of IIV): 0.0724
- ω^2Q/F ([3]; variance of IIV): 0.550
- ω^2ka ([3]; variance of IIV): 0.683
- ω^2IOVFrel ([3]; variance of IOV): 0.228
- Effect of mild or moderate renal impairment on atogepant PK ([5]; model-predicted): no clinically relevant effect
- Change of Cmax with BCRP inhibitors [5, 10]: No change; also recorded: no impact
- Decrease of AUC24 with use of BCRP inhibitors [5, 10]: 1%
- Decrease of AUC24 with use of BCRP substrates [5, 10]: 3%
- Decrease of Cmax with use of BCRP substrates [5, 10]: 3%
- Increase of AUC24 with use of statins [5, 10]: 14%
- Increase of Cmax with use of statins [5, 10]: 13%
Compound: C[C@@H]1[C@H](c2c(F)ccc(F)c2F)C[C@H](NC(=O)c2cnc3c(c2)C[C@@]2(C3)C(=O)Nc3ncccc32)C(=O)N1CC(F)(F)F [atogepant, Atogepant]
- Transporter substrate status (P-gp): substrate
- Transporter substrate status (OATP1B1): substrate
- Exponential weight effect on V1/F ([2]; Phase 3 Model, power exponent, body weight/76.8 kg): 0.411
- EC90 (effective concentration that results in 90% inhibition of the CGRP receptor) [4]: 8.4 ng/mL
- Effect of age, BCRP inhibitors, BCRP substrates, statins, body weight, race, renal function and sex on steady-state AUC24 and Cmax ([5]; model-predicted, 60 mg daily, compared with reference groups): < 20%
